In ChEMBL document CHEMBL3580579, “Anti-inflammatory Hydrolyzable Tannins from Myricaria bracteata” (J Nat Prod, 2015):
pIC50: −log10 of the molar value. The source made the active and inactive calls. The calls are words filed in the database; no cut-off is given here.

How the values were obtained:
[1] = Antioxidant activity assessed as DPPH radical-scavenging activity incubated for 30 mins by spectrophotometry; format: physicochemical
Outline: (§1)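 Radical scavenging of each tannin measured against DPPH and hydroxy radicals by literature methods, with BHT and Trolox as reference antioxidants.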

[2] = Antioxidant activity assessed as hydroxy radical-scavenging activity; format: physicochemical; outline: as §1
J774 [3] = experiment: Increase in cell viability of mouse J774 cells at 0.01 to 10 uM by MTT assay; format: functional, cell-based
Mus musculus [4] = experiment: Anti-inflammatory activity in mouse model of croton oil-induced ear edema assessed as inhibition of ear swelling at 200 mg/kg, sc; format: functional
Liver microsome = experiment: Antioxidant activity assessed as inhibition of Fe2+-cysteine-induced lipid peroxidation in rat liver microsomes incubated for 30 mins by thiobarbituric acid based assay; format: functional; conditions: 0.5 h
Mus musculus [5] = experiment: Anti-inflammatory activity in mouse model of carrageenan-induced paw edema assessed as inhibition of paw edema at 50 mg/kg, sc; format: functional
Mus musculus [6] = experiment: Anti-inflammatory activity in mouse model of croton oil-induced ear edema assessed as inhibition of ear swelling at 100 mg/kg, sc; format: functional
Mus musculus [7] = experiment: Anti-inflammatory activity in DBA/1 mouse model of collagen induced arthritis assessed as inhibition of disease progression and development at 20 mg/kg, sc measured on day 57; format: functional; conditions: DBA/1, sc, 1368 h
J774 [8] = experiment: Inhibition of TNFalpha production in LPS-induced mouse J774 cells at 0.01 to 10 uM; format: functional, cell-based
J774 [9] = experiment: Inhibition of IL6 production in LPS-induced mouse J774 cells at 0.01 to 10 uM; format: functional, cell-based
Mus musculus [10] = experiment: Anti-inflammatory activity in mouse model of croton oil-induced ear edema assessed as inhibition of ear swelling at 50 mg/kg, sc; format: functional
J774 [11] = experiment: Inhibition of nitric oxide production in LPS-induced mouse J774 cells at 0.01 to 10 uM incubated for 24 hrs by Griess reaction based assay; format: functional, cell-based

| SMILES | pIC50 [1] | pIC50 [2] | Activity (J774 [3]) | also measured |
| --- | --- | --- | --- | --- |
| O=C1O[C@@H]2O[C@H](CO)[C@@H](O)[C@H](OC(=O)c3cc(O)c(O)c(O)c3)[C@H]2OC(=O)c2cc(Oc3c(C(=O)O[C@H]4C(O)O[C@@H]5COC(=O)c6cc(O)c(O)c(O)c6-c6c(cc(O)c(O)c6O)C(=O)O[C@H]5[C@@H]4OC(=O)c4cc(O)c(O)c(O)c4)cc(O)c(O)c3O)c(O)c(O)c2Oc2cc1cc(O)c2O (stereo partly drawn) | 5.62 | 4.80 | – | – |
| O=C1O[C@@H]2O[C@@H]3COC(=O)c4cc(O)c(O)c(O)c4-c4c(cc(O)c(O)c4O)C(=O)O[C@H]3[C@H](OC(=O)c3cc(O)c(O)c(O)c3)[C@H]2OC(=O)c2cc(Oc3c(C(=O)O[C@H]4C(O)O[C@H](CO)[C@@H](O)[C@@H]4OC(=O)c4cc(O)c(O)c(O)c4)cc(O)c(O)c3O)c(O)c(O)c2Oc2cc1cc(O)c2O (stereo partly drawn) | 5.33 | 4.43 | – | – |
| O=C(O[C@@H]1O[C@@H]2COC(=O)c3cc(O)c(O)c(O)c3-c3c(cc(O)c(O)c3O)C(=O)O[C@H]2[C@H](OC(=O)c2cc(O)c(O)c(O)c2)[C@H]1OC(=O)c1cc(O)c(O)c(O)c1Oc1cc2c(c(O)c1O)Oc1cc(cc(O)c1O)C(=O)O[C@@H]1O[C@@H]3COC(=O)c4cc(O)c(O)c(O)c4-c4c(cc(O)c(O)c4O)C(=O)O[C@H]3[C@H](OC(=O)c3cc(O)c(O)c(O)c3)[C@H]1OC2=O)c1cc(O)c(O)c(Oc2c(C(=O)O[C@H]3[C@H](OC(=O)c4cc(O)c(O)c(O)c4)O[C@H](CO)[C@@H](O)[C@@H]3OC(=O)c3cc(O)c(O)c(O)c3)cc(O)c(O)c2O)c1 | 5.51 | 4.32 | Active | – |
| O=C1O[C@@H]2O[C@@H]3COC(=O)c4cc(O)c(O)c(O)c4-c4c(cc(O)c(O)c4O)C(=O)O[C@H]3[C@H](OC(=O)c3cc(O)c(O)c(O)c3)[C@H]2OC(=O)c2cc(Oc3c(C(=O)O[C@H]4[C@H](OC(=O)c5cc(O)c(O)c(O)c5)O[C@H](CO)[C@@H](O)[C@@H]4OC(=O)c4cc(O)c(O)c(O)c4)cc(O)c(O)c3O)c(O)c(O)c2Oc2cc1cc(O)c2O | 5.35 | 4.79 | Active | – |
| O=C1O[C@@H]2O[C@@H]3COC(=O)c4cc(O)c(O)c(O)c4-c4c(cc(O)c(O)c4O)C(=O)O[C@H]3[C@H](OC(=O)c3cc(O)c(O)c(O)c3)[C@H]2OC(=O)c2cc(O)c(O)c(O)c2Oc2cc(cc(O)c2O)C(=O)O[C@@H]2O[C@@H]3COC(=O)c4cc(O)c(O)c(O)c4-c4c(cc(O)c(O)c4O)C(=O)O[C@H]3[C@H](OC(=O)c3cc(O)c(O)c(O)c3)[C@H]2OC(=O)c2cc(O)c(O)c(O)c2Oc2cc1cc(O)c2O | 5.35 | 4.37 | Active | – |
| O=C(O[C@@H]1O[C@@H]2COC(=O)c3cc(O)c(O)c(O)c3-c3c(cc(O)c(O)c3O)C(=O)O[C@H]2[C@H](OC(=O)c2cc(O)c(O)c(O)c2)[C@H]1OC(=O)c1cc(O)c(O)c(O)c1Oc1cc(C(=O)O[C@@H]2O[C@@H]3COC(=O)c4cc(O)c(O)c(O)c4-c4c(cc(O)c(O)c4O)C(=O)O[C@H]3[C@H](OC(=O)c3cc(O)c(O)c(O)c3)[C@H]2OC(=O)c2cc(O)c(O)c(O)c2Oc2cc3c(c(O)c2O)Oc2cc(cc(O)c2O)C(=O)O[C@@H]2O[C@@H]4COC(=O)c5cc(O)c(O)c(O)c5-c5c(cc(O)c(O)c5O)C(=O)O[C@H]4[C@H](OC(=O)c4cc(O)c(O)c(O)c4)[C@H]2OC3=O)cc(O)c1O)c1cc(O)c(O)c(O)c1 | 5.37 | 4.26 | Active | – |
| COc1cc(C(=O)O[C@@H]2[C@@H](OC(=O)c3cc(OC)c(OC)c(OC)c3Oc3cc4c(c(OC)c3OC)Oc3cc(cc(OC)c3OC)C(=O)O[C@@H]3O[C@@H]5COC(=O)c6cc(OC)c(OC)c(OC)c6-c6c(cc(OC)c(OC)c6OC)C(=O)O[C@H]5[C@H](OC(=O)c5cc(OC)c(OC)c(OC)c5)[C@H]3OC4=O)[C@H](OC)O[C@@H]3COC(=O)c4cc(OC)c(OC)c(OC)c4-c4c(cc(OC)c(OC)c4OC)C(=O)O[C@@H]23)cc(OC)c1OC | < 4.00 | < 4.00 | – | inhibition in vivo at 200 mg/kg (Mus musculus [4]): -0.7% |
| COc1cc(C(=O)O[C@@H]2[C@H]3OC(=O)c4cc(Oc5c(C(=O)O[C@H]6[C@@H](OC)O[C@@H]7COC(=O)c8cc(OC)c(OC)c(OC)c8-c8c(cc(OC)c(OC)c8OC)C(=O)O[C@H]7[C@@H]6OC(=O)c6cc(OC)c(OC)c(OC)c6)cc(OC)c(OC)c5OC)c(OC)c(OC)c4Oc4cc(cc(OC)c4OC)C(=O)O[C@@H]3O[C@@H]3COC(=O)c4cc(OC)c(OC)c(OC)c4-c4c(cc(OC)c(OC)c4OC)C(=O)O[C@@H]23)cc(OC)c1OC | < 4.00 | < 4.00 | – | inhibition in vivo at 200 mg/kg (Mus musculus [4]): 2.1% |
| Cc1cc(C(C)(C)C)c(O)c(C(C)(C)C)c1 [BUTYLATED HYDROXYTOLUENE] | 5.15 | 4.65 | – | – |
| O=C(O)c1cc(O)c(O)c(O)c1 [GALLIC ACID] | 5.14 | 4.81 | – | – |
| O=C(O[C@@H]1O[C@@H]2COC(=O)c3cc(O)c(O)c(O)c3-c3c(cc(O)c(O)c3O)C(=O)O[C@H]2[C@H](OC(=O)c2cc(O)c(O)c(O)c2)[C@H]1OC(=O)c1cc(O)c(O)c(O)c1-c1c(C(=O)O[C@@H]2O[C@@H]3COC(=O)c4cc(O)c(O)c(O)c4-c4c(cc(O)c(O)c4O)C(=O)O[C@H]3[C@H](OC(=O)c3cc(O)c(O)c(O)c3)[C@H]2OC(=O)c2cc(O)c(O)c(O)c2)cc(O)c(O)c1O)c1cc(O)c(O)c(O)c1 [HIRTELLIN A] | 5.34 | 4.41 | Active | pIC50 (Liver microsome): 4.81 |
| O=C(O[C@@H]1O[C@@H]2COC(=O)c3cc(O)c(O)c(O)c3-c3c(cc(O)c(O)c3O)C(=O)O[C@H]2[C@H](OC(=O)c2cc(O)c(O)c(O)c2)[C@H]1OC(=O)c1cc(O)c(O)c(O)c1Oc1cc2c(c(O)c1O)Oc1cc(cc(O)c1O)C(=O)O[C@@H]1O[C@@H]3COC(=O)c4cc(O)c(O)c(O)c4-c4c(cc(O)c(O)c4O)C(=O)O[C@H]3[C@H](OC(=O)c3cc(O)c(O)c(O)c3)[C@H]1OC2=O)c1cc(O)c(O)c(O)c1 [HIRTELLIN B] | 5.39 | 4.40 | Active | pIC50 (Liver microsome): 4.31 |
| O=C(O[C@@H]1O[C@@H]2COC(=O)c3cc(O)c(O)c(O)c3-c3c(cc(O)c(O)c3O)C(=O)O[C@H]2[C@H](OC(=O)c2cc(O)c(O)c(O)c2)[C@H]1OC(=O)c1cc(O)c(O)c(O)c1Oc1cc2c(c(O)c1O)Oc1cc(cc(O)c1O)C(=O)O[C@@H]1O[C@H](CO)[C@@H](O)[C@H](OC(=O)c3cc(O)c(O)c(O)c3)[C@H]1OC2=O)c1cc(O)c(O)c(O)c1 [NILOTININ D8] | 5.33 | 4.49 | Active | – |
| O=C1O[C@@H]2O[C@@H]3COC(=O)c4cc(O)c(O)c(O)c4-c4c(cc(O)c(O)c4O)C(=O)O[C@H]3[C@H](OC(=O)c3cc(O)c(O)c(O)c3)[C@H]2OC(=O)c2cc(Oc3c(C(=O)O)cc(O)c(O)c3O)c(O)c(O)c2Oc2cc1cc(O)c2O [NILOTININ M4] | 5.50 | 4.42 | – | – |
| O=C1O[C@@H]2O[C@@H]3COC(=O)c4cc(O)c(O)c(O)c4-c4c(cc(O)c(O)c4O)C(=O)O[C@H]3[C@H](OC(=O)c3cc(O)c(O)c(O)c3)[C@H]2OC(=O)c2cc(Oc3c(C(=O)O[C@@H]4[C@@H](OC(=O)c5cc(O)c(O)c(O)c5)[C@@H]5OC(=O)c6cc(O)c(O)c(O)c6-c6c(cc(O)c(O)c6O)C(=O)OC[C@H]5O[C@H]4O)cc(O)c(O)c3O)c(O)c(O)c2Oc2cc1cc(O)c2O [TAMARIXININ A] | 5.45 | 4.38 | Active | inhibition in vivo at 50 mg/kg (Mus musculus [5]): 25%; inhibition in vivo at 200 mg/kg (Mus musculus [4]): 69.8%; inhibition in vivo at 100 mg/kg (Mus musculus [6]): 39%; inhibition in vivo at 20 mg/kg (Mus musculus [7]): 46%; inhibition (J774 [8]): inactive; inhibition (J774 [9]): inactive; pIC50 (Liver microsome): 4.74; inhibition in vivo at 50 mg/kg (Mus musculus [10]): 34.4%; inhibition (J774 [11]): inactive |
| Cc1c(C)c2c(c(C)c1O)CCC(C)(C(=O)O)O2 (stereo not drawn) [TROLOX] | 5.10 | 4.12 | – | – |
